Reference: ChEMBL document CHEMBL1944582, “Pyrazolopyridine Inhibitors of B-Raf(V600E). Part 1: The Development of Selective, Orally Bioavailable, and Efficacious Inhibitors” (ACS Med Chem Lett, 2011)
≈ marks a conversion by molar mass, not a printed value.

Legend:
[1] = target: T1, Serine/threonine-protein kinase B-raf (Homo sapiens, UniProt P15056, V600E); test: Inhibition of B-Raf V600E mutant-mediated Erk phosphorylation in human MALME-3M cells after 1 hr by fluorescence analysis; format: cell-based
T1 sequence (P15056 2-766 V600E limits assumed): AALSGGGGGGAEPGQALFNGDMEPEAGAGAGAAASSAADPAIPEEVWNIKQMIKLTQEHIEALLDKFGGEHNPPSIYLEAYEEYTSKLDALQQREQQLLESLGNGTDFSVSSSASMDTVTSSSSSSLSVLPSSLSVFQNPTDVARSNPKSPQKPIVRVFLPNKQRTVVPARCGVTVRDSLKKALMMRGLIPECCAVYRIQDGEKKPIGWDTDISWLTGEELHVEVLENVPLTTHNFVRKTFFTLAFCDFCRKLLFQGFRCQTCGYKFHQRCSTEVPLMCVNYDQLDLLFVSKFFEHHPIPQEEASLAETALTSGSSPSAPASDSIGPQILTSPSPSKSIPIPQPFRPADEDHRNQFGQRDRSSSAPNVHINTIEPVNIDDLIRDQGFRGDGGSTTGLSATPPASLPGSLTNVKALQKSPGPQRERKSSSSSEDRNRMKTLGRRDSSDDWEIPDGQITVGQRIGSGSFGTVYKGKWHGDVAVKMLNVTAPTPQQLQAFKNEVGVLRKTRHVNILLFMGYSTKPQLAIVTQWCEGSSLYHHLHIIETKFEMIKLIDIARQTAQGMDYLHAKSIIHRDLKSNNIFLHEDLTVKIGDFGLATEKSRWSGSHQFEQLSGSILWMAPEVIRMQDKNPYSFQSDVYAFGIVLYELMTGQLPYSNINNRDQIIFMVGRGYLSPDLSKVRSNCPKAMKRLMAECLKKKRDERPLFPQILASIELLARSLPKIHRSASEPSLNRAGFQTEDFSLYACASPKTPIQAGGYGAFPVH
In short: (§1)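 Cells were not stimulated, and inhibition was read against their basal ERK phosphorylation. This was the mechanistic cellular assay, run in both Malme-3M and A375 lines.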

[2] = Plasma protein binding in CD-1 mouse; format: ADME, cell-free; conditions: read-out: PPB (converted)
[3] = Oral bioavailability in CD-1 mouse at 30 mg/kg as a solution in 40% PEG400/10%ethanol/50% water; format: ADME, organism-based; conditions: in vivo
[4] = AUC in CD-1 mouse at 30 mg/kg, po; format: ADME, organism-based; parameters: dose 30 mg/kg, route oral; conditions: plasma
In short: (§2)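 Single oral dose given to mice as a solution in 40% PEG400/10% ethanol/50% water, at 30 mg/kg or 100 mg/kg. Exposure is reported as AUC in μg h/mL.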

[5] = Clearance in CD-1 mouse; format: ADME, organism-based; conditions: in vivo
In short: (§3)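 Some compounds were also given intravenously to mice. Clearance is reported in mL/min/kg and volume of distribution in L/kg.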

[6] = Volume of distribution in CD-1 mouse; format: ADME, organism-based; conditions: in vivo; in short: as §3
[7] = target: T1, Serine/threonine-protein kinase B-raf; test: Inhibition of B-Raf V600E mutant-mediated Erk phosphorylation in human A375 cells after 1 hr by fluorescence analysis; format: cell-based, A-375; in short: as §1
[8] = target: T1, Serine/threonine-protein kinase B-raf; test: Inhibition of full length human B-Raf V600E mutant expressed in baculovirus infected insect cells assessed as [gamma-33P]incorporation into MEK after 60 mins by scintillation counting
[9] = Aqueous solubility of the compound in phosphate buffer at pH 6.5 after 24 hrs by HPLC analysis; format: physicochemical
[10] = Aqueous solubility of the compound in phosphate buffer at pH 7.4 after 24 hrs by HPLC analysis; format: physicochemical
[11] = test system: COLO 205; test: Cytotoxicity against human COLO205 cells after 4 days by CellTiter-Glo assay; format: functional, cell-based; conditions: COLO 205, 96 h
[12] = test system: COLO 205; test: Antitumor activity against human COLO205 cells xenografted in po dosed mouse assessed as tumor growth inhibition administered QD for 17 days; format: functional; conditions: COLO 205, po, 408 h
In short: (§4)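 Mice with established Colo205 xenografts received the spray-dried dispersion orally at ascending doses once daily for 17 or 20 days. Tumor growth inhibition is expressed as percent of vehicle control, and ED50 and ED90 are given in mg/kg.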

[13] = Oral bioavailability in CD-1 mouse at 30 mg/kg as formulation of 25% SDD; format: ADME, organism-based; conditions: in vivo
In short: (§5)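 Oral dosing in mice used a 25% amorphous spray-dried dispersion on HPMCAS polymer, given at 10, 30, 60 and 100 mg/kg. Oral bioavailability (F) was determined at each dose.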

[14] = Oral bioavailability in CD-1 mouse at 10 mg/kg as formulation of 25% SDD; format: ADME, organism-based; conditions: in vivo; in short: as §5
[15] = Inhibition of CYP450 at 25 uM; format: ADME
[16] = test system: Mus musculus; test: Toxicity in human COLO205 cells xenografted mouse assessed as change in body weight at 100 mg/kg, po administered QD for 17 days; conditions: in vivo, 408 h
[17] = test system: Salmonella typhimurium; test: Induction of mutagenesis in Salmonella Typhimurium by Ames test; format: toxicity, organism-based; conditions: salmonella enterica subsp. enterica serovar typhimurium
[18] = Oral bioavailability in CD-1 mouse at 60 mg/kg as formulation of 25% SDD; format: ADME, organism-based; conditions: in vivo; in short: as §5
[19] = target: Voltage-gated inwardly rectifying potassium channel KCNH2 (Homo sapiens, UniProt Q12809); test: Inhibition of human Erg at 100 uM
Voltage-gated inwardly rectifying potassium channel KCNH2, sequence (Q12809 whole entry): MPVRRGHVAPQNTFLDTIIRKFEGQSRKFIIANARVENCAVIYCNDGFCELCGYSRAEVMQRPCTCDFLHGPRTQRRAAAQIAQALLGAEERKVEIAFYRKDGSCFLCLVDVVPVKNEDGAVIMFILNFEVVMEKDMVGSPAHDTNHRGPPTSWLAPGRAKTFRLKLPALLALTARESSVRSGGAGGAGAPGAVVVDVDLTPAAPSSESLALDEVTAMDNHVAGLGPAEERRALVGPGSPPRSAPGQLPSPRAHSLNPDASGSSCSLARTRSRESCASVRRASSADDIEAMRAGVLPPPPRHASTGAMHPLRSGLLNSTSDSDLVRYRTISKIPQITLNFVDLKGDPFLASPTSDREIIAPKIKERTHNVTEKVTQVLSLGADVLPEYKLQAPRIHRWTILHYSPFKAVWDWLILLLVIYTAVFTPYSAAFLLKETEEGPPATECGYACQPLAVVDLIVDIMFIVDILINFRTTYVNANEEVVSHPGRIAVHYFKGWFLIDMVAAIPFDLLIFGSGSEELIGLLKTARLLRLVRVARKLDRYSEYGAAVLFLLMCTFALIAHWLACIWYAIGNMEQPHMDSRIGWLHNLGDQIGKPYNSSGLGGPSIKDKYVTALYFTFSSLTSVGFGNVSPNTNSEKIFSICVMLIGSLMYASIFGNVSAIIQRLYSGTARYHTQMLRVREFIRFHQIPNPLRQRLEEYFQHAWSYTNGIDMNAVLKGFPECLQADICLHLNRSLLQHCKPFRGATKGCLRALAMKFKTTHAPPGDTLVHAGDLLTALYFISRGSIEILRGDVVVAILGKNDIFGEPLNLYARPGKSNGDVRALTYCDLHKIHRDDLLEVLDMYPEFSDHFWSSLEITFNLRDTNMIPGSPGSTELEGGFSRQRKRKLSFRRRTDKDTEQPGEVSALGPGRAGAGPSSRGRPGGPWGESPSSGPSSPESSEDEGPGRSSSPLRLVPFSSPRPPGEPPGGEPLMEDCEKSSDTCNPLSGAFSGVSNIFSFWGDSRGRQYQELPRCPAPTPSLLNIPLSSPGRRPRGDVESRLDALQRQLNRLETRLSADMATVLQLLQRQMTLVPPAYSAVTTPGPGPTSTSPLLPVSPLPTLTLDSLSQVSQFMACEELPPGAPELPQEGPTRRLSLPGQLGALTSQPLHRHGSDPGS

[20] = Oral bioavailability in CD-1 mouse at 100 mg/kg as a solution in 40%PEG400/10%ethanol/50% water; format: ADME, organism-based; conditions: in vivo
[21] = Oral bioavailability in CD-1 mouse at 100 mg/kg as formulation of 25% SDD; format: ADME, organism-based; conditions: in vivo; in short: as §5
[22] = test system: Mus musculus; test: Toxicity in human COLO205 cells xenografted mouse assessed as change in body weight at 125 mg/kg, po administered QD for 20 days; conditions: in vivo, 480 h
[23] = AUC in CD-1 mouse at 100 mg/kg, po; format: ADME, organism-based; parameters: dose 100 mg/kg, route oral; conditions: plasma; in short: as §2
[24] = test system: COLO 205; test: Antitumor activity against human COLO205 cells xenografted in po dosed mouse assessed as tumor growth inhibition administered QD for 20 days; format: functional; conditions: COLO 205, po, 480 h; in short: as §4
[25] = Oral bioavailability in CD-1 mouse at 2.5 to 80 mg/kg as formulation of 25% SDD; format: ADME, organism-based; conditions: in vivo
In short: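 Oral bridging PK in mice used a 25% amorphous spray-dried dispersion on HPMCAS polymer at 2.5, 10, 40 and 80 mg/kg. Bioavailability (F) was derived per dose. The earlier solution vehicle was 40% PEG400/10% ethanol/50% water, with select intravenous dosing.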

Row | Compound | IC50 [1] [nM] | fraction unbound [2] | bioavailability [3] [%] | AUC [4] [µg·h/mL] | clearance [5] [mL/min/kg] | Vd [6] [L/kg] | IC50 [7] [nM] | IC50 [8] [nM] | solubility at 24 h [9] [µg/mL] | solubility at 24 h [10] [µg/mL] | other results
1 | CCCS(=O)(=O)Nc1ccc(Cl)c(C(=O)Nc2cnc3[nH]ncc3c2)c1F | 56 | 0.029 | 67 | 147 | 2.3 | 0.17 | 560 | 6.3 | 15 (≈ 36.4 µM) | 48 (≈ 117 µM) | 
2 | CCCS(=O)(=O)Nc1ccc(F)c(C(=O)Nc2cnc3[nH]nc(Br)c3c2)c1F | 44 | 0.016 |  | 52.5 |  |  | 260 | 4 | 1 (≈ 2.11 µM) | 3 (≈ 6.33 µM) | 
3 | CCCS(=O)(=O)Nc1ccc(F)c(C(=O)c2c[nH]c3ncc(-c4ccc(Cl)cc4)cc23)c1F [VEMURAFENIB] |  |  |  |  |  |  |  |  |  |  | EC50 [11]: 240 nM
4 | CCCS(=O)(=O)Nc1ccc(F)c(C(=O)Nc2cnc3[nH]cnc3c2)c1F | 2400 |  |  |  |  |  | > 3000 | 61 |  |  | 
5 | CCCS(=O)(=O)Nc1ccc(F)c(C(=O)Nc2cnc3[nH]nc(C)c3c2)c1F | 86 | 0.101 |  | 18.3 |  |  | 830 | 12 | 380 (≈ 928 µM) | 740 (≈ 1810 µM) | 
6 | CCCS(=O)(=O)Nc1ccc(F)c(C(=O)Nc2cccnc2)c1F | 6700 |  |  |  |  |  | > 3000 | 3900 |  |  | 
7 | CCCS(=O)(=O)Nc1ccc(F)c(C(=O)Nc2cnc3[nH]cc(Br)c3c2)c1F | 39 | 0.006 | 71 | 49 | 7.2 | 0.24 | 190 | 3.4 | < 1 | < 1 | 
8 | CCCS(=O)(=O)Nc1ccc(F)c(C(=O)Nc2cnc(N)c(Br)c2)c1F | 310 |  |  |  |  |  | 1200 |  |  |  | 
9 | CCCS(=O)(=O)Nc1ccc(F)c(C(=O)Nc2ccc(N)nc2)c1F | 2400 |  |  |  |  |  | > 3000 | 920 |  |  | 
10 | CCCS(=O)(=O)Nc1ccc(Cl)c(C(=O)Nc2cnc3[nH]nc(OC)c3c2)c1F | 20 | 0.009 | 53 | 1080 | 1 | 0.11 | 240 | 1.7 | < 1 | 2 (≈ 4.53 µM) | ED50 [12]: 11 mg/kg; ED90 [12]: 50 mg/kg; bioavailability [13]: 28%; bioavailability [14]: 53%; inhibition (INH) [15]: Not Active; Activity [16]: Non-toxic; Activity [17]: Non-toxic; bioavailability [18]: 19%; inhibition (INH) [19]: Not Active; bioavailability [20]: 1.2%; EC50 [11]: 70 nM; bioavailability [21]: 13%; Activity [22]: Non-toxic; AUC [23]: 50.7 µg·h/mL
11 | CCCS(=O)(=O)Nc1ccc(F)c(C(=O)Nc2cnc3[nH]nc(OC)c3c2)c1F | 19 | 0.026 | 48 | 190 |  |  | 150 |  | 4 (≈ 9.4 µM) | 9 (≈ 21.2 µM) | ED50 [24]: 20 mg/kg; ED90 [24]: 80 mg/kg; inhibition (INH) [15]: Not Active; bioavailability [25]: 19%; Activity [16]: Non-toxic; Activity [17]: Non-toxic; inhibition (INH) [19]: Not Active; bioavailability [20]: 51%; EC50 [11]: 80 nM; Activity [22]: Non-toxic; AUC [23]: 664 µg·h/mL
12 | CCCS(=O)(=O)Nc1ccc(F)c(C(=O)Nc2cnc3[nH]ncc3c2)c1F | 62 | 0.129 | 100 | 40 | 15 | 0.68 | 430 | 17 | 80 (≈ 202 µM) | 150 (≈ 379 µM) | 
13 | CCCS(=O)(=O)Nc1ccc(F)c(C(=O)Nc2cnc3[nH]ccc3c2)c1F | 94 | 0.021 | 76 | 200 | 1.9 | 0.2 | 290 | 38 | 1 (≈ 2.54 µM) | 4 (≈ 10.1 µM) | 
14 | CCCS(=O)(=O)Nc1ccc(F)c(C(=O)Nc2cnc3[nH]nc(N(C)C)c3c2)c1F | 40 | 0.092 |  | 1.09 |  |  | 650 | 8.2 | 290 (≈ 661 µM) | 450 (≈ 1030 µM) | 
